Data on five molecules can be found in ChEMBL document CHEMBL1142796 (Bioorg Med Chem Lett, 2005).

The structures appear in SMILES notation.

Experiment [1] concerns the target Neuronal acetylcholine receptor subunit alpha-7 (Rattus norvegicus) (UniProt Q05941). Description: Maximal response against rat alpha-7 nicotinic acetylcholine receptor. An outline of the steps:
(§1)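 Rat α7 expressed in Xenopus oocytes, two-electrode voltage clamp at −60 mV, perfused at 2 ml/min. Controls were 300 μM ACh applied for 12 s with 181 s washout, given as two controls, then drug, then a control. Net-charge responses were normalized to the preceding ACh control and rescaled to the ACh maximum.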

The target of experiment [2] is T1, Neuronal acetylcholine receptor subunit alpha-7 (Rattus norvegicus, UniProt Q05941). In words: Effective concentration against rat alpha7 nicotinic acetylcholine receptor. Put shortly:
as §1

In experiment [3] the target is T2, Neuronal acetylcholine receptor; alpha4/beta2 (Rattus norvegicus, UniProt P09483+P12390). In words: Inhibition of [3H]nicotine binding to alpha4-beta2 nicotinic acetylcholine receptor of rat brain membrane.
T2 sequence (P09483 whole entry, the tested form may be a part): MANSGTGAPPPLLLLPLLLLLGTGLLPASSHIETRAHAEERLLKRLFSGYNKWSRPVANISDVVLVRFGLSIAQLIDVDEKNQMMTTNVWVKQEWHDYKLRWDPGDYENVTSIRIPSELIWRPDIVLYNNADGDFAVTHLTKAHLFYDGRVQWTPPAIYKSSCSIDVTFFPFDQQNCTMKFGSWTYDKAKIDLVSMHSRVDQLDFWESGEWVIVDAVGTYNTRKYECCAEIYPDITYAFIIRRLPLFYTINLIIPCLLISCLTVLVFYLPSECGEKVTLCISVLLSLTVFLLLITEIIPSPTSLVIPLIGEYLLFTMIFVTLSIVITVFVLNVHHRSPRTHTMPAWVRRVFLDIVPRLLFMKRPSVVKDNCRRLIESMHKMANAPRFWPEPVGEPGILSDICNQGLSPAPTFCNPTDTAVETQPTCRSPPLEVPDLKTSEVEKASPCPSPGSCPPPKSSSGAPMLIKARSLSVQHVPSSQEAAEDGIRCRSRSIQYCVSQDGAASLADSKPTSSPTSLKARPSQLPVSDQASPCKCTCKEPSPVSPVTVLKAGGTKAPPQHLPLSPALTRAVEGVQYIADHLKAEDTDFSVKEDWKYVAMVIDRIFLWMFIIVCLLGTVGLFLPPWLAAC
T2 sequence (P12390 whole entry, the tested form may be a part): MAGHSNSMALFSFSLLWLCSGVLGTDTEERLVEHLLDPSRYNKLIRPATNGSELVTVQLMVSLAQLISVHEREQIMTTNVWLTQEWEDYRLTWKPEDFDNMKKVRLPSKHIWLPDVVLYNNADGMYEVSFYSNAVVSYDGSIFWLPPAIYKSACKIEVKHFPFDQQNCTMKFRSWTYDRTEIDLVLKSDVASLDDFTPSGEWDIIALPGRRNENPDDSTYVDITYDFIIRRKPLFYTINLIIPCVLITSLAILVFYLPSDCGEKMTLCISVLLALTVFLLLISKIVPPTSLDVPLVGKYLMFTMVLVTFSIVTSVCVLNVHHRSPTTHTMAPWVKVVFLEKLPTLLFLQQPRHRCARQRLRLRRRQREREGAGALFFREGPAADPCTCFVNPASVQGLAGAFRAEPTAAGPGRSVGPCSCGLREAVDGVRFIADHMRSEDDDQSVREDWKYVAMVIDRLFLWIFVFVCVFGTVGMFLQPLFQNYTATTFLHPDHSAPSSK
For experiment [4], the target named is Neuronal acetylcholine receptor; alpha4/beta2 (Rattus norvegicus) (UniProt P09483+P12390). In words: Maximal response against rat alpha4-beta2 nicotinic acetylcholine receptor. The format is protein-complex assay. Put shortly: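 Rat α4β2 expressed in Xenopus oocytes, two-electrode voltage clamp at −60 mV, perfused at 4 ml/min. Controls were 10 μM ACh applied for 8 s with 241 s washout, given as two controls, then drug, then a control. Peak current was normalized to the preceding ACh control and rescaled to the ACh maximum.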

For experiment [5], the target named is Neuronal acetylcholine receptor; alpha3/beta4 (Rattus norvegicus) (UniProt P04757+P12392). In words: Maximal response against rat alpha3-beta4 nicotinic acetylcholine receptor. The class given is protein-complex assay. Put shortly: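 Rat α3β4 expressed in Xenopus oocytes, two-electrode voltage clamp at −60 mV, perfused at 4 ml/min. Controls were 100 μM ACh applied for 8 s with 241 s washout, given as two controls, then drug, then a control. Peak current was normalized to the preceding ACh control and rescaled to the ACh maximum.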

Experiment [6] concerns the target T1, Neuronal acetylcholine receptor subunit alpha-7. In words: Inhibition of [3H]-MLA binding to alpha-7 nicotinic acetylcholine receptor of rat brain membrane.
Experiment [7] concerns the target T2, Neuronal acetylcholine receptor; alpha4/beta2. In words: Effective concentration against rat alpha4-beta2 nicotinic acetylcholine receptor. The class given is protein-complex assay. Put shortly: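 Rat α4β2 expressed in Xenopus oocytes, two-electrode voltage clamp at −60 mV, perfused at 4 ml/min. Peak current was normalized to the preceding ACh control and rescaled to the ACh maximum.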

The target of experiment [8] is Neuronal acetylcholine receptor; alpha3/beta4 (Rattus norvegicus, UniProt P04757+P12392). In words: Effective concentration against rat alpha3-beta4 nicotinic acetylcholine receptor. The class given is protein-complex assay. Put shortly:
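Rat α3β4 expressed in Xenopus oocytes, two-electrode voltage clamp at −60 mV, perfused at 4 ml/min. Peak current was normalized to the preceding ACh control and rescaled to the ACh maximum.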

The target of experiment [9] is T1, Neuronal acetylcholine receptor subunit alpha-7. In words: Effective concentration against rat alpha-7 nicotinic acetylcholine receptor. An outline of the steps:
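Rat α7 expressed in Xenopus oocytes, two-electrode voltage clamp at −60 mV, perfused at 2 ml/min. Net-charge responses were normalized to the preceding ACh control and rescaled to the ACh maximum.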

Experiment [10] has the same target. Description: Inhibition of [3H]MLA binding to rat alpha7 nicotinic acetylcholine receptor.

T1 sequence (Q05941 whole entry): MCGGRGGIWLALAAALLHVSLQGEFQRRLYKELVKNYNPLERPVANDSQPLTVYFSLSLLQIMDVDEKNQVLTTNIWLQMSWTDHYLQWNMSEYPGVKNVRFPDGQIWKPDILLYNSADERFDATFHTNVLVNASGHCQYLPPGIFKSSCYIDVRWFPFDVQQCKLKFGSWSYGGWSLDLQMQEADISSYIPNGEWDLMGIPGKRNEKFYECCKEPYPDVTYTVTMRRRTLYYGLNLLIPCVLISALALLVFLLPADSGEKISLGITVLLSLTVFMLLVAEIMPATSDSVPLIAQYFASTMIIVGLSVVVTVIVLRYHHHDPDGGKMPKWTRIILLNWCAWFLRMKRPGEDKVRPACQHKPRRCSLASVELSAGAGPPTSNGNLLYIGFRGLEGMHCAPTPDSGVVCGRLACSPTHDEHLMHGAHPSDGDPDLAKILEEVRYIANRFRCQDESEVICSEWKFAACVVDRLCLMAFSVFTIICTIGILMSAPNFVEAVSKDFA
Chain of Neuronal acetylcholine receptor subunit alpha-7 (Rattus norvegicus) (Q05941 whole entry, the tested form may be a part): as the sequence (Q05941 whole entry) above
Chain of Neuronal acetylcholine receptor; alpha3/beta4 (P04757 whole entry, the tested form may be a part): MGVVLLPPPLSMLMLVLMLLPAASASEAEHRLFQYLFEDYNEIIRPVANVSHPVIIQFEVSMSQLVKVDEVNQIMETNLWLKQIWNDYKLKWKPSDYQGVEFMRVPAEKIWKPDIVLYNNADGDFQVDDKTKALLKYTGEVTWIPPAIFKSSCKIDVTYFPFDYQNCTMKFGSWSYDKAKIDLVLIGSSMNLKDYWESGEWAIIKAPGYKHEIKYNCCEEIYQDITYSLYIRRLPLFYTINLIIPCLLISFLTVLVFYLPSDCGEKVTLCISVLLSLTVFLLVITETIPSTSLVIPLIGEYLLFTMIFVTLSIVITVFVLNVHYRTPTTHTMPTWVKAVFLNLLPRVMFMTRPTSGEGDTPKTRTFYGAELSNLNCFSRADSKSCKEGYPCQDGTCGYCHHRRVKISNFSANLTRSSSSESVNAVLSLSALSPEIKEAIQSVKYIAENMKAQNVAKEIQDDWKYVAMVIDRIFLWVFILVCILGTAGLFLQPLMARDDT
Chain of Neuronal acetylcholine receptor; alpha3/beta4 (P12392 whole entry, the tested form may be a part): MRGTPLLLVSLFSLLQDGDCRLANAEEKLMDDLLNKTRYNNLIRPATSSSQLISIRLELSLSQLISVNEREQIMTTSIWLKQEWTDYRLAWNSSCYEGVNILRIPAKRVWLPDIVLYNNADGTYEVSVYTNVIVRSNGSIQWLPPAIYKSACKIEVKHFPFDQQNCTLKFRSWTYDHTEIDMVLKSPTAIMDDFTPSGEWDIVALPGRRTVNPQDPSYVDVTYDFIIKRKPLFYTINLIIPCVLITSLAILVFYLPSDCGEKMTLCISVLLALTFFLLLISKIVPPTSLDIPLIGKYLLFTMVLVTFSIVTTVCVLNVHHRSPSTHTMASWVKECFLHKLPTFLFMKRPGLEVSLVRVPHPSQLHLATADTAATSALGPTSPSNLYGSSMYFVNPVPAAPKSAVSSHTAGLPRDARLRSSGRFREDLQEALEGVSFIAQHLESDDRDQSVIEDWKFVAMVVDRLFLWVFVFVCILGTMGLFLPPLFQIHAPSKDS

Molecule `CN1CC[C@@H]2CCc3ccncc3[C@@H]21` came in with an Imax in experiment [1] of 0.11. Moreover, the concentration giving a half-maximal response (EC50) in experiment [2] came to 44 µM. Further, in experiment [3], the affinity, expressed as Ki, was 0.4 µM.

Turning to `CN1CCC[C@H]1c1ccc[n+]([BH2-]C#N)c1`, the Imax in experiment [4] stood at 0.05; in experiment [5], 0.06; in experiment [1], 0.15. Also, the Ki in experiment [6] was determined as 15.2 µM; in experiment [3] it was 0.041 µM. In addition, the 50% effective concentration (EC50) stood at 150 µM in experiment [7], 28 µM in experiment [8] and 21 µM in experiment [9].

`CN1CC[C@@H]2CCc3cc[n+]([BH2-]C#N)cc3[C@@H]21`: the Imax in experiment [1] stood at 0.26. The Ki was 2.4 µM in [10] and 0.6 µM in experiment [3]. The molecule also yielded an EC50 in experiment [9] of 20 µM.

Turning to `CN1CCC[C@H]1c1cccnc1`, the values for the Imax in experiment [4], in experiment [5] and in [1] were 0.17, 0.69 and 0.6, respectively.

As for `CN1CC[C@H]2CCc3ncccc3[C@H]21`, in experiment [3], the Ki came out at 12.2 µM.

Broadly, the EC50 is the concentration giving half of the maximal effect. A lower EC50 goes with a more potent agent. As a reminder, the Ki is the dissociation constant of the complex between target and ligand, obtained from inhibition or displacement. A higher Ki goes with a looser hold on the target.
